SR-BI DiI inh: inhibitors of mouse SR-BI mediated HDL lipid uptake; Q61009; ldlA[mSR-BI] CHO cells, DiI-HDL uptake fluorescence, 3 h; inhibition, % at 12.5 µM; hit rate 0.96% among 320,000; AID 488896;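 active = mean replicate inhibition of at least 70% and a set share of replicates each scoring 70 or more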;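 note: 0% = median of neutral control wells and 100% = median of positive control wells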
Target sequence (Q61009 whole entry, looked up): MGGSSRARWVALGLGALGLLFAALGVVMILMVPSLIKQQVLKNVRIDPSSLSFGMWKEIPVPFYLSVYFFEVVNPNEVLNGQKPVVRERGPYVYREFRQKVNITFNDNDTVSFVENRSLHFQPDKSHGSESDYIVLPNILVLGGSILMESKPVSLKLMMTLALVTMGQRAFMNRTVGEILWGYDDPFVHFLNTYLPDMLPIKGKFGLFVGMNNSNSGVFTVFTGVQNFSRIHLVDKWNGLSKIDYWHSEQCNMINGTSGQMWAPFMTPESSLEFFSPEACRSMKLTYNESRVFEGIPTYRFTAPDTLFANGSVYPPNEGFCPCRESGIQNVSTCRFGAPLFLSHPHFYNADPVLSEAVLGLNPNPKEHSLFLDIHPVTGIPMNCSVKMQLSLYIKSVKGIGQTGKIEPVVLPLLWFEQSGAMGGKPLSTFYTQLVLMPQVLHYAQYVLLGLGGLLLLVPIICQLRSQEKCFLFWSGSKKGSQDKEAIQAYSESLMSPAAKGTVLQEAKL
CAL PDZ FP-1: blocks peptide binding to the human CAL PDZ domain; hit rate 0.92% among 300,000; AID 602252; Q9HD26; inhibition, % at 24.9 µM; purified CAL PDZ, TMR-peptide fluorescence polarization, 1 h;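 active = mean inhibition of at least 30% with at least half of replicates also reaching 30%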;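 note: 0% = DMSO neutral control and 100% = excess unlabeled competitor peptide PRC23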
CAL PDZ FP-2: human CAL PDZ-peptide interaction inhibition; inhibition, % at 20 µM; purified CAL PDZ, TMR-peptide fluorescence polarization, 1 h; hit rate 0.02% among 330,000; AID 504414;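 active = highest replicate inhibition of at least 40%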;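 note: plate controls were DMSO neutral control wells for no effect and unlabeled competitor peptide control wells for full effect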
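Assay system – tagged CAL PDZ protein CerCALP, purified · Timing – 1 h at RT · Compound – single point, 20 µM · Measured by – fluorescence polarization from S- and P-plane intensities, G-factor corrected · Evaluation – inhibition from polarization loss · Probe or stimulus – TMR reporter peptide T*-PRC34 · Buffer or medium – pH 7.4 phosphate-saline buffer, reducing agent, detergent, IgG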
dFosB act: mouse delta FosB homodimer activation. P13346. purified delta FosB, TAMRA-CDK5 oligo fluorescence polarization; percent of positive-control signal above neutral wells. activation, % at 25 µM. hit rate 0.99% among 340,000. AID 493131;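 active = mean activation above about 17%, with every replicate also reaching it, limit read from the data, passing the limit was not always enough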
SR-BI DiI-HDL act: enhances SR-BI lipid uptake from DiI-HDL. CHO ldlA[mSR-BI] cells, DiI-HDL uptake fluorescence, 3 h; 100 = double the neutral-control signal. activation, % at 12.5 µM. hit rate 0.096% among 320,000. AID 504775;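 active = mean replicate activation of at least 60% and every replicate at or above 60%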;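 note: 0% = median plate neutral-control signal and 100% = twice that signal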
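Test system: SR-BI-overexpressing, LDLR-lacking CHO cells. Measured by: DiI fluorescence, bottom read. Medium: Ham's F12 with 0.5% BSA, HEPES 25 mM, pH 7.4. Timing: 3 h uptake period with compound, 37 °C.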
* marks the source's active call; other numbers are inactive results; nt = not tested or not shown; + = active, no number. Rows were chosen to be rich in hits. Some 2.8% of all compounds tested hit in one or more screens of this group.

SMILES | SR-BI DiI inh | CAL PDZ FP-1 | CAL PDZ FP-2 | dFosB act | SR-BI DiI-HDL act
O=C(CC1SCCNC1=O)Nc1cccc(Cl)c1 (centres undefined) | -19.5 | -1.9 | -0.6 | -10.2 | 19.5
Cc1cccc(NCC(=O)NNC(=S)Nc2ccccc2)c1 | 7.4 | -1.3 | -1.1 | -2.8 | -7.4
CCOc1ccc(CN2CCN(CC3CC3)CC2CCO)cc1 (centres undefined) | -0.1 | -5.9 | 0.2 | 1.2 | 0.1
CCOc1ccccc1NC(=O)c1cccc2ccccc12 | 70.0* | 4.4 | -0.6 | -1.4 | -70.0
O=C1C=C(c2ccccc2)OC(c2ccccc2)O1 (centres undefined) | -8.0 | 47.0* | -7.9 | -8.3 | 8.0
C=C(CN(C)C)C(=O)c1cc(C)ccc1C | 81.3* | -7.7 | -0.6 | -3.7 | -81.3
COc1ccc(CCNC(=O)CCn2c(=O)[nH]c3cc(OC)c(OC)cc3c2=O)cc1OC | -18.6 | 40.2* | -0.9 | -4.2 | 18.6
O=[N+]([O-])c1ccccc1/C=C/C=N/Nc1ccc(S(=O)(=O)Nc2ccc(Cl)cc2)cc1[N+](=O)[O-] | 99.7* | -2.6 | -0.1 | 10.5 | -99.7
Nc1nonc1-n1nnc(C(=O)N/N=C/c2cc(Br)ccc2O)c1CNc1ccccc1 | 48.1 | -3.9 | -1.3 | 51.8* | -48.1
Oc1ccc(CCNc2c3ccccc3nc3ccccc23)cc1O | 6.2 | -5.2 | -1.1 | 70.9* | -6.2
COc1ccc(-c2cc(C(F)(F)F)nc(S(=O)(=O)CCCC(=O)Nc3cccnc3Cl)n2)cc1OC | -11.8 | 0.5 | -0.5 | -45.2 | 11.8
COc1cc(OC)cc(-c2c(-c3ccc(F)cc3)c3cc(-c4ccc5[nH]ccc5c4)ccc3n2C)c1 | 87.6* | -3.7 | 1.4 | 1.3 | -87.6
CCOC(=O)c1c(S(=O)(=O)N2CCCC(C(=O)Nc3cccc(C)n3)C2)c(C)n(C)c1C (centres undefined) | 0.1 | -5.8 | -2.6 | -4.8 | -0.1
COc1cccc(-c2c(-c3cc(OC)cc(OC)c3)n(C)c3ccc(-c4ccc(OC)nc4)cc23)c1 | 25.1 | 2.0 | 0.2 | -3.0 | -25.1
O=C(CSc1nnc(N2CCCC2)n1-c1ccccc1Cl)N1CCN(c2ccccn2)CC1 | 10.8 | 40.2* | -0.4 | 1.2 | -10.8
Cc1ccc(OCCOCCN(C)C)c(Cl)c1 | -63.9 | -2.2 | -1.8 | -9.7 | 63.9*
COCc1c(C(=O)N/N=C/c2cccc3ccccc23)nnn1-c1nonc1N | 39.0 | 1.4 | -2.4 | 8.0 | -39.0
COc1ccc(OCC(=O)Nc2ccccc2C(=O)N2CCOCC2)cc1 | -17.6 | 51.2* | 18.9 | -4.5 | 17.6
Cc1cc(C)n(C(=O)c2cccc(S(=O)(=O)N3CCOCC3)c2)n1 | 26.1 | 63.6* | -0.2 | -0.6 | -26.1
Nc1c(C(=O)Nc2ccccc2)sc2nc3c(c(-c4ccco4)c12)CCC3 | 80.2* | -3.7 | 1.0 | -8.7 | -80.2
O=C(c1cc2cc(Br)ccc2o1)N1CCN(c2ccccc2)CC1 | 4.9 | -4.2 | -1.7 | -6.0 | -4.9
CCOC(=O)N1CCN(C(=O)COC(=O)CNC(=O)c2ccc(C)cc2)CC1 | -0.8 | nt | 0.5 | -1.3 | 0.8
CC(=O)Nc1sc(C)c(C)c1C(=O)OCC(=O)N(CC(C)C)c1c(N)n(Cc2ccccc2)c(=O)[nH]c1=O | 58.2 | -3.5 | -3.2 | -1.7 | -58.2
Cc1ccccc1NC(=O)c1sc2nc3c(c(-c4ccco4)c2c1N)CCCC3 | 78.7* | -5.5 | 4.3 | -7.1 | -78.7
CN=C1S/C(=C\c2ccc(OCC(=O)OC)c(OC)c2)C(=O)N1C | -440.9 | nt | -1.0 | -5.0 | 440.9*
SMILES | SR-BI DiI inh | CAL PDZ FP-1 | CAL PDZ FP-2 | dFosB act | SR-BI DiI-HDL act
CCOC(=O)c1nn(-c2ccc(Cl)cc2)c(C)cc1=O | -6.6 | -7.4 | -0.2 | 11.1 | 6.6
CCCNC(=O)C(CC)NC(=O)c1ccc(C#N)cc1 (centres undefined) | -61.7 | -1.2 | -0.5 | 0.9 | 61.7*
Cc1cc(NC(=O)CCCN2C(=O)/C(=C/c3ccccc3Cl)SC2=S)no1 | 12.5 | -5.6 | -1.5 | 36.9* | -12.5
Cc1ccc(CNC(=O)c2ccc(N3CCC4(CC3)CC(c3ccccc3)=NO4)c([N+](=O)[O-])c2)cc1 | 57.4 | -1.4 | -0.6 | -4.9 | -57.4
CCCNC(=S)Nc1ccc(Cl)cc1C | -9.7 | 49.5* | -1.4 | 0.0 | 9.7
O=C(C[N+]1(CC#Cc2ccccc2)CCOCC1)c1ccccc1 | 0.4 | 48.5* | -0.6 | -5.5 | -0.4
CC(C)C(=O)N1CCN(c2ccccc2NC(=O)c2cccc3ccccc23)CC1 | 30.5 | 46.7* | -4.7 | -24.2 | -30.5
Cc1ccc(NC(=O)c2ccc(NCCN)c([N+](=O)[O-])c2)cc1Cl | 34.6 | -3.3 | 0.1 | 39.0* | -34.6
COc1ccc(N(CC(=O)NC2CCCCC2)C(=O)c2ccc(C)s2)cc1OC | 56.9 | -4.4 | -2.0 | -8.5 | -56.9
COc1ccc2sc(-c3ccc(SC)cc3)c(-c3ccc(O)cc3)c2c1 | 75.9* | -3.7 | 1.2 | -2.4 | -75.9
O=C(O)c1ccccc1Nc1ccnc(C(F)(F)F)c1 | -4.2 | -9.9 | -0.7 | 8.7 | 4.2
Cc1ccc(-c2c(C(=O)N/N=C/c3cccs3)nnn2-c2nonc2N)cc1 | 61.7 | -3.5 | -2.3 | -0.7 | -61.7
COc1ccc(-c2[nH]ncc2CNC(C)CCn2cccn2)cc1F (centres undefined) | -0.4 | 51.0* | -0.2 | -1.5 | 0.4
COc1ccc(C(=O)/C=C2\C(=O)Nc3ccc(Br)cc32)cc1 | 56.0 | -8.7 | -1.1 | -11.3 | -56.0
O=C1c2ccccc2C(=O)N1CC(O)COc1ccccc1Cl (centres undefined) | 10.2 | -3.9 | -1.5 | 0.2 | -10.2
CCOc1ccccc1-c1c2cc(O)c(=O)cc-2oc2cc(O)c(O)cc12 | 72.9* | 42.5* | 126.3* | 51.3* | -72.9
CC(C)C(NC(=O)c1cccs1)C(=O)NC1=NCCS1 (centres undefined) | -25.5 | 8.8 | -0.7 | 8.7 | 25.5
Cc1nc(NC(=O)CC(C)C)sc1-c1csc(Nc2ccc(Cl)cc2)n1 | 73.1* | -2.5 | -0.4 | 1.9 | -73.1
CC(=O)Nc1ccc(NC(=O)CC(C)n2ccnc2)cc1 (centres undefined) | -10.3 | nt | -0.4 | 4.4 | 10.3
O=C(Cc1cccc(NC(=O)C2CCN(C(=O)CCc3ccccc3)CC2)c1)Nc1cccc(C(=O)N2CCCC2)c1 | 39.1 | -2.0 | -1.3 | -5.7 | -39.1
O=C1CSC(=S)N1/N=C/c1cc(Br)c(O)c(Br)c1 | 8.3 | 58.9* | -10.4 | 3.8 | -8.3
CC(=O)N1CCN(S(=O)(=O)c2cccc(C(=O)OCC(=O)N(Cc3ccccc3)C(C)(C)C)c2)CC1 | -18.9 | 3.5 | -0.3 | -14.2 | 18.9
CNc1nc(Nc2ccc([N+](=O)[O-])cc2)nc(OCC(F)(F)F)n1 | 5.8 | nt | 0.5 | 0.3 | -5.8
O=C(COC(=O)/C=C/c1cccc([N+](=O)[O-])c1)Nc1cccnc1Cl | -20.3 | -4.0 | 0.1 | 8.4 | 20.3
COc1ccc(-c2cc(C(=O)OCC(=O)NC3CC3)c3ccccc3n2)cc1OC | 72.4* | nt | -3.2 | -0.3 | -72.4
O=C(Nc1ccccn1)Nc1ccccc1[N+](=O)[O-] | 6.2 | + | nt | -3.5 | -6.2
O=C(Nc1ccc(S(=O)(=O)N2CCCC2)cc1)c1ccc(OCC2CCCO2)cc1 (centres undefined) | 18.7 | 52.6* | -3.2 | -8.9 | -18.7
CCOC(=O)N1CCN(C(=O)c2ccc3c(=O)n(-c4ccc(OC)cc4OC)c(=S)[nH]c3c2)CC1 | -2.6 | 81.7* | -2.5 | 14.2 | 2.6
COc1cccc(OC)c1C(=O)NNC(=O)c1cccc(COc2ccc3c(c2)CCC3)c1 | 75.6* | -2.3 | -1.9 | -30.0 | -75.6

Screens deposited in PubChem by Broad Institute.
